Screening data from PubChem.
Yeast superoxide = reduction of superoxide in aged yeast, primary screen, HTS; superoxide response (% of plate mean), % at 10 µM; 330,000 compounds, 0.18% hits; S. cerevisiae aged cells, superoxide DHE fluorescence; active compounds read low; AID 2690, 2010;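 active = superoxide response under a set limit, about three screen SD below normal, cut at about 65% in these data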;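 also: yeast aged for seven days with compound at 30 °C before DHE staining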
NR1D1 modulator = modulators of Rev-erb alpha DNA binding, primary screen, biochemical, FITC-DNA, fluorescence polarization, uHTS; Nuclear receptor subfamily 1 group D member 1 (Homo sapiens), P20393; Rev-erbα–FITC-DNA binding, 90 min; activity, % at 10 µM; 370,000 compounds, 0.79% hits; AID 1259318, 2017;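 active = activity above about 14%, limit read from the data; passing the limit was not always enough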
Target sequence (P20393 whole entry, looked up): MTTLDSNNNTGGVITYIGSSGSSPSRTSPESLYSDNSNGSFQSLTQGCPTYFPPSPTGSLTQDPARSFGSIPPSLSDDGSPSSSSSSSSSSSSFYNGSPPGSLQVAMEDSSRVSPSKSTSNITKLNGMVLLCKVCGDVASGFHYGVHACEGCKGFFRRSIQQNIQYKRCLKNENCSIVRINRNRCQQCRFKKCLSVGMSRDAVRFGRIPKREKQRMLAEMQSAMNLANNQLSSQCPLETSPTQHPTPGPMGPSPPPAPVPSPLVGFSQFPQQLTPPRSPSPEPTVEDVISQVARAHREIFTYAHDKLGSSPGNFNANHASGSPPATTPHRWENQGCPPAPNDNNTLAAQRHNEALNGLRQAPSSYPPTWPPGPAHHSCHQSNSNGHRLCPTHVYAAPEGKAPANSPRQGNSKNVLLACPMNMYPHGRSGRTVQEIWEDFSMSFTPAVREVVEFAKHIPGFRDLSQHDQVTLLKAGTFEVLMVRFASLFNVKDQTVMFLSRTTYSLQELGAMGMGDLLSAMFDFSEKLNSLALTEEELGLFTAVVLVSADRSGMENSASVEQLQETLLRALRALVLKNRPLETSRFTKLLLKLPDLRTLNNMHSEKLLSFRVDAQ
MIN6 prolif-1 = inducers of MIN6 beta-cell proliferation, primary screen, ATP luminescence, uHTS; AID 2380, 2010; proliferation, % at 10 µM; MIN6 cells proliferation, ATPlite luminescence, 48 h; cells starved in 0.2% serum; 100% = growth in 10% serum; 330,000 compounds, 0.29% hits;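 active = compounds whose signal lies at least 3.5 SD above the mean of all wells on their plate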
UCH37 DUB inh = inhibitors of human UCH37 deubiquitinase, primary screen, biochemical, Ub-AMC cleavage, fluorescence | Ubiquitin carboxyl-terminal hydrolase isozyme L5 (Homo sapiens), Q9Y5K5 | purified proteasome/UCH37 | inhibition, % (test concentration not listed) | 330,000 compounds, 0.33% hits;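 active = mean inhibition over replicate wells above about 20%, limit read from the data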
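assay system = human UCH37 enzyme supplied as purified proteasome complex | amount = proteasome at 0.15 nM in the dispensed enzyme solution | schedule = 30 min compound-proteasome preincubation then 25 min substrate reaction, room temperature | measured by = fluorescence, ex 355 nm, em 460 nm | benchmarks = no-proteasome wells (full inhibition) and compound-free wells (no inhibition)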
PG9 binder = binders of HIV-1 gp120 antibody PG9, primary screen, biochemical, TR-FRET | TR-FRET gp120-PG9 antibody binding | inhibition, % at 6.7 µM | 360,000 compounds, 0.43% hits; in the data active = inhibition above about 8.5%
Rce1 inh = yeast Rce1p protease inhibitors, primary screen, biochemical, fluorescence, cell-free homogeneous; 290,000 compounds, 0.27% hits; AID 2563, 2010; yeast membranes, quenched prenylated peptide cleavage fluorescence; calls only;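 active = fall in fluorescence gain of 50% or more versus controls, with final raw signal at or below 3038400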
MIN6 prolif-2 = inducers of beta-cell proliferation in MIN6, confirmation, MIN6 cells, mouse; shares compounds with MIN6 prolif-1; ATPlite luminescence, 48 h; cells kept in 0.2% serum; scaled between 0.2% and 10% serum; proliferation increase, % at 50 µM; 920 tested, under 10 active;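 active = proliferation increase above 40% at any of the four tested concentrations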
Numbers stand for hits; i = inactive; nt = no result shown. Only some compounds are listed: those with a hit (about 1.9% of all), similar ones and a draw of the others.

SMILES	Yeast superoxide	NR1D1 modulator	MIN6 prolif-1	UCH37 DUB inh	PG9 binder	Rce1 inh	MIN6 prolif-2
Cc1nc(N2CCOCC2)nc(N2CCCCC2C)c1[N+](=O)[O-] (centres undefined)	i	i	8.1	nt	i	i	i
CO/N=C(/c1nonc1N)N1CCN(c2ccc([N+](=O)[O-])cc2)CC1	i	i	10.8	nt	i	i	i
CCOc1nc(Nc2ccccc2F)nc(OCC)n1	i	i	5.0	i	i	i	i
C[C@@H]1C[C@@H]2OC(=O)[C@]3(C)[C@H]2[C@@H](OC3(C)O)[C@]2(C)C(=O)CC[C@H]12 (some centres undefined)	i	nt	11	nt	nt	i	i
O=C(C1=C[C@H](c2ccccc2)C[C@H](OCCCCO)O1)N1CCN(Cc2ccc3c(c2)OCO3)CC1	i	i	i	i	i	i	nt
Cc1c(-c2ccccc2)[n+](=O)c2c(n1[O-])CCC2	i	i	8.9	i	i	i	i
Cc1ccc2cc(-c3noc(C4CCCO4)n3)c(=O)[nH]c2c1 (centres undefined)	i	i	i	i	i	i	nt
COc1ccc(/C=C/C(=O)Oc2ccc(C=NNC(=O)COc3c(C)cccc3C)cc2)cc1	nt	nt	nt	i	nt	nt	nt
COc1cccc2c1OCCC2=NNC(=O)C(C)Oc1ccc([N+](=O)[O-])cc1 (centres undefined)	nt	nt	nt	i	nt	nt	nt
CCCc1cc(=O)[nH]c(SCC(=O)c2ccc3c(c2)OCCO3)n1	i	i	0.0	i	i	i	i
O=C(C[n+]1ccccc1)NN=Cc1ccccc1F	nt	nt	nt	i	nt	nt	nt
Cc1nnsc1C(=O)NC(=O)Nc1ccc(F)c(Cl)c1	i	i	5.9	i	i	i	i
Cc1ccc(Cn2c(=O)cc(C(=O)O)c3ccccc32)cc1	i	i	i	i	nt	i	nt
COc1ccccc1NC(C)C(=O)NN=Cc1ccccc1OCc1cccc(Br)c1 (centres undefined)	nt	nt	nt	i	nt	nt	nt
O=S(=O)(c1ccc(Br)s1)N1CCC(Cc2ccccc2)CC1	i	i	i	i	i	i	nt
O=C(NCc1ccc2c(c1)OCO2)c1ccc2snnc2c1	i	i	8.2	i	i	i	i
COc1ccc(-c2ccc3oc(-c4ccsc4)c(-c4ccc(Br)nc4)c3c2)cc1	i	nt	i	nt	nt	nt	nt
Brc1ccc(C=Nc2nc3ccccc3n2CCN2CCOCC2)cc1	nt	nt	nt	i	nt	nt	nt
Cc1[nH]c2ccc(C(=O)OC(C)C(=O)NC3CCCCC3C)cc2c1C (centres undefined)	i	i	13.2	i	i	nt	i
N#Cc1ccc(OCC(=O)NCC2COc3ccccc3O2)cc1 (centres undefined)	i	i	11	i	i	nt	i
O=C(O)CN1C(=O)/C(=C/c2ccsc2)SC1=S	i	i	i	i	i	i	nt
Cc1cc(C(=O)CSc2nnc(-c3ccccc3)n2-c2ccccc2)c(C)n1-c1ncn[nH]1	i	i	6.9	i	i	i	i
CC1=NCC(C)c2c1[nH]c1ccccc21 (centres undefined)	i	i	7.0	i	i	i	i
COc1ccc(C(C)=NNC(=O)Cn2nc([N+](=O)[O-])cc2C)cc1	nt	nt	nt	i	nt	nt	nt
COc1ccccc1NC(=S)NC(C)=O	i	i	i	i	i	i	nt
SMILES	Yeast superoxide	NR1D1 modulator	MIN6 prolif-1	UCH37 DUB inh	PG9 binder	Rce1 inh	MIN6 prolif-2
COc1cccc(C=NNC(=O)C(C)Cn2cnc3ccccc32)c1 (centres undefined)	nt	nt	nt	i	nt	nt	nt
CNC(=O)CC1C(=O)N(c2ccc(Cl)cc2)C(=S)N1NC(=O)c1cccc(F)c1 (centres undefined)	i	i	9.8	i	i	i	i
Cc1ccc(CNc2ncnc(N)c2[N+](=O)[O-])cc1	i	i	7.8	i	i	i	i
Cc1ccc(C=NNc2ccc(F)cc2F)s1	nt	nt	nt	i	nt	nt	nt
CCOc1ccc(-c2nnc3ccc(SCC(=O)N4CCCCC4)nn23)cc1	i	i	12	i	i	i	i
Cc1ccc(CNC(=O)COC(=O)CCOc2ccc(C)cc2)cc1	i	i	i	i	i	i	nt
O=C(O)CCc1ccc(-c2ccc(Cl)cc2)n1CC(=O)O	i	i	5.8	i	i	i	i
C=CCNC(=O)c1ccc(-c2nc(-c3ccc(Cl)c(Cl)c3)cs2)cc1	i	i	i	i	i	i	nt
O=C(NN=Cc1ccccn1)c1ccc2nc[nH]c2c1	nt	nt	nt	i	nt	nt	nt
